In assay [1] the test system is Receptor-type tyrosine-protein kinase FLT3 (Homo sapiens), P36888 [D835Y]. Description: Inhibition of FLT3 D835Y mutant at 1 uM in presence of 10 uM ATP by Select Screen kinase assay relative to untreated control. Put shortly:
(§1)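 Part of a 220-kinase panel of purified kinases, each tested with compound at 1 μM. Percent inhibition was measured in the Invitrogen SelectScreen profiling assay.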

Assay [2] deals with Ephrin type-A receptor 2 (Homo sapiens) (UniProt P29317). Description: Inhibition of EPHA2 at 1 uM in presence of 10 uM ATP by Select Screen kinase assay relative to untreated control. Put shortly:
(§2)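 Single-point screen at 1 μM against a panel of 220 purified kinases, run by Invitrogen staff as a SelectScreen profiling service. Read-out is percent inhibition of kinase activity.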

Assay [3] has as its target Dual specificity tyrosine-phosphorylation-regulated kinase 1A (Homo sapiens) (UniProt Q13627). As to the kind of experiment: Inhibition of DYRK1A at 1 uM in presence of 10 uM ATP by Select Screen kinase assay relative to untreated control. Put shortly: as §2
The target in assay [4] is G protein-coupled receptor kinase 5 (Homo sapiens) (UniProt P34947). As to the kind of experiment: Inhibition of GRK5 at 1 uM in presence of 10 uM ATP by Select Screen kinase assay relative to untreated control. The gist of the method:
(§3)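 Single-concentration profiling at 1 μM against a panel of 220 purified kinases, run as an outsourced SelectScreen kinase profiling service. Activity is expressed as percent inhibition.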

The target in assay [5] is Mitogen-activated protein kinase 3 (ERK1) (Homo sapiens) (UniProt P27361). Description: Inhibition of MAPK3 at 1 uM in presence of 10 uM ATP by Select Screen kinase assay relative to untreated control.
Mitogen-activated protein kinase 3 (ERK1) (Homo sapiens), sequence (P27361 whole entry, looked up): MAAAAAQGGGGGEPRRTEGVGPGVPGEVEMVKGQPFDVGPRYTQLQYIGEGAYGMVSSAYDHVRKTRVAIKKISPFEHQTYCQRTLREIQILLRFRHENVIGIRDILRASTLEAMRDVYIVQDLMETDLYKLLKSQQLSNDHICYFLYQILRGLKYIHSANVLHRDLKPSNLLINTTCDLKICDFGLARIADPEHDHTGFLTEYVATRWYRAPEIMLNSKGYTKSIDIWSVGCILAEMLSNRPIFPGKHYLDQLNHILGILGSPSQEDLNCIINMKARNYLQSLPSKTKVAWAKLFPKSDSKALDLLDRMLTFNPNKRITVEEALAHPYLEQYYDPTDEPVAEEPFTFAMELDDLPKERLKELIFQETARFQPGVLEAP
Assay [6] has as its target Serine/threonine-protein kinase MRCK beta (Homo sapiens) (UniProt Q9Y5S2). As to the kind of experiment: Inhibition of CDC42 binding protein beta at 1 uM in presence of 10 uM ATP by Select Screen kinase assay relative to untreated control. The gist of the method: as §2
The target of assay [7] is Insulin receptor (Homo sapiens) (UniProt P06213). As to the kind of experiment: Inhibition of INSR at 1 uM in presence of 10 uM ATP by Select Screen kinase assay relative to untreated control.
Assay [8] concerns the target Ephrin type-B receptor 3 (Homo sapiens) (UniProt P54753). As to the kind of experiment: Inhibition of EPHB3 at 1 uM in presence of 10 uM ATP by Select Screen kinase assay relative to untreated control. Put shortly:
as §1

In assay [9] the target is T1, Tyrosine-protein kinase ZAP-70 (Homo sapiens) (UniProt P43403).
T1 sequence (whole entry): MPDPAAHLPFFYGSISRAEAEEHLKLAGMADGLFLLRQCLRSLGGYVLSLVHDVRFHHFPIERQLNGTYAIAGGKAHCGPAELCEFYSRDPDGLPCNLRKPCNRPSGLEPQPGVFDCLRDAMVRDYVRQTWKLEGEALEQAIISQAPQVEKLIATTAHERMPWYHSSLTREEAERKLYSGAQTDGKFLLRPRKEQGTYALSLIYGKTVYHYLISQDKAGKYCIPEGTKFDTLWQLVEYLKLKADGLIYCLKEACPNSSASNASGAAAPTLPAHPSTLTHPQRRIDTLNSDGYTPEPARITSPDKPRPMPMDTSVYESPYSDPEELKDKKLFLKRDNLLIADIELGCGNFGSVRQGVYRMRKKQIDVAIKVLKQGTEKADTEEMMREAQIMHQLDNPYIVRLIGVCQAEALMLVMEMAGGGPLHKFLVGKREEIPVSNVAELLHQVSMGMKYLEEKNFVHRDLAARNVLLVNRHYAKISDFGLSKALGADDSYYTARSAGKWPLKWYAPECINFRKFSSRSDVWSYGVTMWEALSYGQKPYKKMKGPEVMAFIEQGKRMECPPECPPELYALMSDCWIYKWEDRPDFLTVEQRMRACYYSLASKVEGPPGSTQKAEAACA
As to the kind of experiment: Inhibition of ZAP70 at 1 uM in presence of 10 uM ATP by Select Screen kinase assay relative to untreated control. The gist of the method:
(§4)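 Commercial SelectScreen profiling panel of 220 purified kinases. Each kinase was tested at a single inhibitor concentration of 1 μM, and activity was expressed as percent inhibition.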

Assay [10] addresses Tyrosine-protein kinase Srms (Homo sapiens) (UniProt Q9H3Y6). Description: Inhibition of SRMS at 1 uM in presence of 10 uM ATP by Select Screen kinase assay relative to untreated control. The gist of the method:
as §4

In assay [11] the target is Tyrosine-protein kinase Yes (Homo sapiens) (UniProt P07947). Description: Inhibition of YES1 at 1 uM in presence of 10 uM ATP by Select Screen kinase assay relative to untreated control. The gist of the method: as §4
Tyrosine-protein kinase Yes (Homo sapiens), sequence (P07947 2-543 limits assumed): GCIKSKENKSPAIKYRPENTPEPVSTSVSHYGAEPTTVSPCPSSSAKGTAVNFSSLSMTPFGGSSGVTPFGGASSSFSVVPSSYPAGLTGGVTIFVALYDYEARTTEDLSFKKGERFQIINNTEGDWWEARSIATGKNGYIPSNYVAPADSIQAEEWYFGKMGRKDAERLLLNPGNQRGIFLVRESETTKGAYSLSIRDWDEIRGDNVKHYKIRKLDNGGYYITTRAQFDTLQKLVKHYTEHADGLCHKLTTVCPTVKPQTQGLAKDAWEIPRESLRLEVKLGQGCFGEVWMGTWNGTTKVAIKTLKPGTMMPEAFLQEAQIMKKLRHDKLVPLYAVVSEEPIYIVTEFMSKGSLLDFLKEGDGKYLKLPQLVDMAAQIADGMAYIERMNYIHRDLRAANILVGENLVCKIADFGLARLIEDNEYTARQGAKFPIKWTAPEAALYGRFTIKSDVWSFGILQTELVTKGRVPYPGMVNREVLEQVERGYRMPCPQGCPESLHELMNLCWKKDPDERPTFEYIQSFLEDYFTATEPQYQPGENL
Assay [12] deals with Serine/threonine-protein kinase MARK2 (Homo sapiens) (UniProt Q7KZI7). As to the kind of experiment: Inhibition of MARK2 at 1 uM in presence of 10 uM ATP by Select Screen kinase assay relative to untreated control. Put shortly:
as §3

For assay [13], the target named is Protein-tyrosine kinase 6 (Homo sapiens) (UniProt Q13882). Description: Inhibition of PTK6 at 1 uM in presence of 10 uM ATP by Select Screen kinase assay relative to untreated control. The gist of the method: as §4
Protein-tyrosine kinase 6 (Homo sapiens), sequence (Q13882 whole entry, looked up): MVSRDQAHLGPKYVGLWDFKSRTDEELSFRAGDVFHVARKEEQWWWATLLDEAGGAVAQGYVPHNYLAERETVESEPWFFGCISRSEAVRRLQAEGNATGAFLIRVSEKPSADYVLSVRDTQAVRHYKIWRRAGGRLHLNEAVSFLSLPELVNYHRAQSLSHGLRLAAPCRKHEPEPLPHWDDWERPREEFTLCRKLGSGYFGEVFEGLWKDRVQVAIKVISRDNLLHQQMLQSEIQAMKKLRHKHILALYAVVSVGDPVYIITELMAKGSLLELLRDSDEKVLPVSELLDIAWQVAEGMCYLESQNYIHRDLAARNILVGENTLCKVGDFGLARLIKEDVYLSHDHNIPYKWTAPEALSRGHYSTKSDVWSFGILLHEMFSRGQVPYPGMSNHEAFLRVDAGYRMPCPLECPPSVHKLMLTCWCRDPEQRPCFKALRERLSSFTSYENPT
The target of assay [14] is Serine/threonine-protein kinase MRCK alpha (Homo sapiens) (UniProt Q5VT25). Description: Inhibition of CDC42 binding protein alpha at 1 uM in presence of 10 uM ATP by Select Screen kinase assay relative to untreated control. Put shortly:
as §2

Assay [15] relates to Tyrosine-protein kinase JAK2 (Homo sapiens), O60674 [V617F]. As to the kind of experiment: Inhibition of JAK2 JH1 JH2 domain V617F mutant at 1 uM in presence of 10 uM ATP by Select Screen kinase assay relative to untreated control.
The target of assay [16] is Tyrosine-protein kinase JAK2 (Homo sapiens) (UniProt O60674). Description: Inhibition of JAK2 JH1 JH2 domain at 1 uM in presence of 100 uM ATP by Select Screen kinase assay relative to untreated control. Put shortly:
as §3

In assay [17] the target is Serine/threonine-protein kinase PAK 3 (Homo sapiens) (UniProt O75914). As to the kind of experiment: Inhibition of PAK3 at 1 uM in presence of 10 uM ATP by Select Screen kinase assay relative to untreated control.
The target in assay [18] is Tyrosine-protein kinase ABL1 (Homo sapiens) (UniProt P00519). As to the kind of experiment: Inhibition of ABL1 at 1 uM in presence of 10 uM ATP by Select Screen kinase assay relative to untreated control. Put shortly:
as §2

In assay [19] the test system is Proto-oncogene tyrosine-protein kinase receptor Ret (Homo sapiens), P07949 [V804L]. Description: Inhibition of RET V804L mutant at 1 uM in presence of 10 uM ATP by Select Screen kinase assay relative to untreated control. Put shortly: as §4
Assay [20] addresses MAP kinase-activated protein kinase 3 (Homo sapiens) (UniProt Q16644). As to the kind of experiment: Inhibition of MAPKAPK3 at 1 uM in presence of 10 uM ATP by Select Screen kinase assay relative to untreated control.
Assay [21] concerns the target Serine/threonine-protein kinase pim-2 (Homo sapiens) (UniProt Q9P1W9). As to the kind of experiment: Inhibition of PIM2 at 1 uM in presence of 10 uM ATP by Select Screen kinase assay relative to untreated control.
Assay [22] has as its system Tyrosine-protein kinase ABL1 (Homo sapiens), P00519 [G250E]. Description: Inhibition of ABL1 G250E mutant at 1 uM in presence of 10 uM ATP by Select Screen kinase assay relative to untreated control. The gist of the method: as §2

One may read the inhibition as the change of the read-out against control, counted positive when it falls.

Ephrin type-A receptor 2 (Homo sapiens), sequence (P29317 whole entry): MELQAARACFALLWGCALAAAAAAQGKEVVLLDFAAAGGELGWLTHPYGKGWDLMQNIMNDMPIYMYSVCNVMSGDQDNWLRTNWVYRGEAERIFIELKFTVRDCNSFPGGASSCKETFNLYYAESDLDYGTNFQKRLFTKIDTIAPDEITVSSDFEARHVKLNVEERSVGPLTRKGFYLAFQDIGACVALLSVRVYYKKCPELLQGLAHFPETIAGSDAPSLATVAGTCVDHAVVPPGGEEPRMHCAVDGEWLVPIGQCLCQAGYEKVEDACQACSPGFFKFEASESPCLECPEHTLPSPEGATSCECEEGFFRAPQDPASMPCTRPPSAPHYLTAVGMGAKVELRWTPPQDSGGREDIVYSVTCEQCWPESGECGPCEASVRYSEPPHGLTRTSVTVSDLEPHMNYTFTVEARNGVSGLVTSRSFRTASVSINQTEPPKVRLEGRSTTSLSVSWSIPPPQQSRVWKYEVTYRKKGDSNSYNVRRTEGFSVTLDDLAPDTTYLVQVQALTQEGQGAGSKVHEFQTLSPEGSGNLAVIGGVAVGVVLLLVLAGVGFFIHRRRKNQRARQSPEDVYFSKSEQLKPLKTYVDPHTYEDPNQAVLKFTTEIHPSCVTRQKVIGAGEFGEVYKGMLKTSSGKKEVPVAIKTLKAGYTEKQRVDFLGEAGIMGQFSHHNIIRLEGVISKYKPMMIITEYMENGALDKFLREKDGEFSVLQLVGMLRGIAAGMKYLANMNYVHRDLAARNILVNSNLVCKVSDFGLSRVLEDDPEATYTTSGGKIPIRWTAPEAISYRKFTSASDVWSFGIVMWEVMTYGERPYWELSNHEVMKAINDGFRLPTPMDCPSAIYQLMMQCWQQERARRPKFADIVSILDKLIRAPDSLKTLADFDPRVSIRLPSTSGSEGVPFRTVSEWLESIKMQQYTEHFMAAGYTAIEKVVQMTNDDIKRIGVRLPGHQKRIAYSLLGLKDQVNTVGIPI
Serine/threonine-protein kinase MARK2 (Homo sapiens), sequence (Q7KZI7 whole entry): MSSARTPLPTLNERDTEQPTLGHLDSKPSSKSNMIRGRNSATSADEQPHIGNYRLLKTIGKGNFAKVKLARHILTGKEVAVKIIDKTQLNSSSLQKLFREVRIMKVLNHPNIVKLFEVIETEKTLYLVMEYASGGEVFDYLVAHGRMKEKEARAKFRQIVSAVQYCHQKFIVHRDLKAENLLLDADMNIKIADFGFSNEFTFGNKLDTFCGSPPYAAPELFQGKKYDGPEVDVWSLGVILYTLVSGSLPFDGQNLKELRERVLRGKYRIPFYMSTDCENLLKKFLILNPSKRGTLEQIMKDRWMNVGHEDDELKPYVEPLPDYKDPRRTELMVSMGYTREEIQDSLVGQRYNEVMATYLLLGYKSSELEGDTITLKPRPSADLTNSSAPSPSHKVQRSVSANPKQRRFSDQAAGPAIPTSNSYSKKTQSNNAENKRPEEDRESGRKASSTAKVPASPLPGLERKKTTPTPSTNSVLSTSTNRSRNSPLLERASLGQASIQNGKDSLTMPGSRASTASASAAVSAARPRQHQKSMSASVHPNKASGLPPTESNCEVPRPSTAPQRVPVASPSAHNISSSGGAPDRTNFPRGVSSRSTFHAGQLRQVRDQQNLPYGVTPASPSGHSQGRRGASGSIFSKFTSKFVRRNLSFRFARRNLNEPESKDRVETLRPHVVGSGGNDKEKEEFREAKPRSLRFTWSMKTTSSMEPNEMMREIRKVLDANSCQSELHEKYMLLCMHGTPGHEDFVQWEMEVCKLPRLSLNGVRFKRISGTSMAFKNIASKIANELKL
G protein-coupled receptor kinase 5 (Homo sapiens), sequence (P34947 whole entry, looked up): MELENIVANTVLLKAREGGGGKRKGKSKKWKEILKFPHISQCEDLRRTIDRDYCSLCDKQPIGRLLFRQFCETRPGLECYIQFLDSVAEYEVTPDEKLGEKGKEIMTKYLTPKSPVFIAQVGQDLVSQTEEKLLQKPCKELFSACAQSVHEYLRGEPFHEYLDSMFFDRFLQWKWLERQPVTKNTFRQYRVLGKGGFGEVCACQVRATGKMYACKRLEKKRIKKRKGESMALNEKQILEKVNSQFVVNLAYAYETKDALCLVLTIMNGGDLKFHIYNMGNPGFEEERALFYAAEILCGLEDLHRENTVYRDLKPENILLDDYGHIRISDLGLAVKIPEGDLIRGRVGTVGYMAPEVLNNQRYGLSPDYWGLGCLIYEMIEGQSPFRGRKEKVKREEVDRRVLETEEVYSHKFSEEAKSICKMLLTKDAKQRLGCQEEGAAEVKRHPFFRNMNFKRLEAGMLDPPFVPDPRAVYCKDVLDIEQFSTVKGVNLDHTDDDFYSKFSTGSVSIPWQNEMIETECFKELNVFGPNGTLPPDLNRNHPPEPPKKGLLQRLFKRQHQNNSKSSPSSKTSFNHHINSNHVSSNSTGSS
Tyrosine-protein kinase Srms (Homo sapiens), sequence (Q9H3Y6 whole entry): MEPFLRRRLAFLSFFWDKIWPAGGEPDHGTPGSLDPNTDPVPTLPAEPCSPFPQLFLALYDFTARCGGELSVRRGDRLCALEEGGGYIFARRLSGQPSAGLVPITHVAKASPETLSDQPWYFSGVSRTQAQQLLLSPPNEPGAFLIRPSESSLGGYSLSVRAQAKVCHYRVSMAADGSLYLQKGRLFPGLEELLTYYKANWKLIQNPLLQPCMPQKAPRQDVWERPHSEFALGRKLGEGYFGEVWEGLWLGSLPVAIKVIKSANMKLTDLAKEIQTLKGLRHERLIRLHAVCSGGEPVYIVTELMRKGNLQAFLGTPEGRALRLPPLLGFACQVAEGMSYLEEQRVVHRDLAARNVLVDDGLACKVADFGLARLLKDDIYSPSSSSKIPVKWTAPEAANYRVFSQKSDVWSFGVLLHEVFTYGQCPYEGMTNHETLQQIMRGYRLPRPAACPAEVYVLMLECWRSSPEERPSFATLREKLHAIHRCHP
Serine/threonine-protein kinase pim-2 (Homo sapiens), sequence (Q9P1W9 whole entry, looked up): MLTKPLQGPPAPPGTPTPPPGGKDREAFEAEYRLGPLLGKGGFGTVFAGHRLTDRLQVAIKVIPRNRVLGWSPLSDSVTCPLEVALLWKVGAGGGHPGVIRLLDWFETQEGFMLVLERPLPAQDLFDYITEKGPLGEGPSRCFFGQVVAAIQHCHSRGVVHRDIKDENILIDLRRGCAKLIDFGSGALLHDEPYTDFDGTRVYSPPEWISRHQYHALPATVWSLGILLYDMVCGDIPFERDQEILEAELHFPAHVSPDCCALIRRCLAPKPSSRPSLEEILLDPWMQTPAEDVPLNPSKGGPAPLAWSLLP
MAP kinase-activated protein kinase 3 (Homo sapiens), sequence (Q16644 whole entry, looked up): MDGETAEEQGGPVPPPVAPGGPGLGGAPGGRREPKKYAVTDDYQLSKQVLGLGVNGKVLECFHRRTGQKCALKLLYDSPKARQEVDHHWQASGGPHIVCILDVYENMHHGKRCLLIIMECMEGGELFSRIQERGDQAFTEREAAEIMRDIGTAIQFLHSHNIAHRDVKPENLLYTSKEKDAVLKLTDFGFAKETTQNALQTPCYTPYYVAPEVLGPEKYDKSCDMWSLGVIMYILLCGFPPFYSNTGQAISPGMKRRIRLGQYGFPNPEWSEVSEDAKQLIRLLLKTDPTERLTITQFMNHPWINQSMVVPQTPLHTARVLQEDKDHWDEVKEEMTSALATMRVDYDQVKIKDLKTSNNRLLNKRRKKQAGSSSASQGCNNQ

In the case of `O=C(NCCCNc1nc(Nc2cccc(NC(=O)N3CCCC3)c2)ncc1I)c1cccs1`, the inhibition turned out to be 100% in [1]; 22% in assay [2]; 25% in assay [3]; 7% in [4]; 47% in [5]; 14% in assay [6]. Moreover, the inhibition amounted to 7% in [7]; 10% in assay [8]; 24% in assay [9]; 10% in [10]; 36% in assay [11]; 93% in assay [12]. The inhibition in assay [13] is 9%; in [14] it was 19%; in assay [15], 105%; in [16], 97%; in assay [17] it was -2%; in assay [18] it was 37%. Besides, the inhibition in [19] was 93%; in [20] it was 10%; in assay [21], 1%; in [22], 18%.
In the case of `COc1ccccc1N1CCN(c2ncnc3[nH]nc(Br)c23)CC1`, the inhibition in assay [1] was determined as 71%; in assay [2] it was 24%; in [3] it was 78%; in assay [4] it was 7%; in [5] it was 14%; in assay [6] it was 3%. For the same molecule, the inhibition in assay [7] worked out at 3%; in assay [8], 13%; in assay [9], 4%; in assay [10] it was 7%; in assay [11] it was 20%; in assay [12], 26%. In addition, the inhibition is 2% in [13]; -3% in [14]; -3% in assay [15]; 0% in assay [16]; 12% in assay [18]; 66% in [19]. The inhibition is 11% in assay [20], -1% in assay [21] and 7% in assay [22].
`Cc1n[nH]c2ccc(-c3cncc(OC[C@@H](N)Cc4c[nH]c5ccccc45)c3)cc12`: the inhibition is 8% in assay [2]; 102% in assay [3]; 46% in [4]; 43% in assay [5]; 11% in [9]; -1% in [10]. Moreover, the inhibition in [11] came out at 20%; in assay [12] it was 68%; in assay [13], 0%; in assay [17], 45%.

The values are drawn from ChEMBL document CHEMBL1250448, “Inhibitor hijacking of Akt activation” (Nat Chem Biol, 2009).
